Experimental data: ChEMBL document CHEMBL2062460, “Disubstituted thiourea derivatives and their activity on CNS: synthesis and biological evaluation” (Eur J Med Chem, 2012)
Values after ≈ are worked out from the molar mass of the structure shown. Active and inactive are the calls of the source. The rule behind the calls is not given here.

Assays:
Staphylococcus aureus [1] = assay: Antibacterial activity against methicillin-susceptible Staphylococcus aureus clinical isolate 261/08 after 18 hrs by twofold serial agar dilution technique; type: functional; details: clinical isolate 261/08, 18 h
How it was run: (§1)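 Clinical isolates came from patients in Warsaw Medical University Hospitals and were classed as methicillin-susceptible or -resistant. MIC was determined by twofold serial agar dilution on Mueller–Hinton II agar (CLSI), 3.125–400 µg/mL in agar, with compounds in methanol or DMSO. Inoculum was 10^4 CFU/mL and plates were read after 18 h at 35 °C.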

[2] = tested on: Staphylococcus epidermidis; assay: Antibacterial activity against methicillin-resistant Staphylococcus epidermidis clinical isolate 311/08 after 18 hrs by twofold serial agar dilution technique; type: functional; details: clinical isolate 311/08, 18 h; how it was run: as §1
Staphylococcus aureus [3] = assay: Antibacterial activity against methicillin-susceptible Staphylococcus aureus clinical isolate 267/08 after 18 hrs by twofold serial agar dilution technique; type: functional; details: clinical isolate 267/08, 18 h; how it was run: as §1
Micrococcus luteus = assay: Antibacterial activity against Micrococcus luteus ATCC 9341 at 400 ug/disc after 18 hrs by disc diffusion method; type: functional; details: ATCC 9341, 18 h, read-out: DIZ
How it was run: (§2)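 Disc diffusion per CLSI on Mueller–Hinton II agar; 9 mm paper discs loaded from methanol or DMSO solutions to 400 µg per disc, dried; growth inhibition zone diameter read after 18 h at 35 °C.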

Staphylococcus aureus [4] = assay: Antibacterial activity against Staphylococcus aureus ATCC 29213 at 400 ug/disc after 18 hrs by disc diffusion method; type: functional; details: ATCC 29213, 18 h, read-out: DIZ; how it was run: as §2
Pseudomonas aeruginosa = assay: Antibacterial activity against Pseudomonas aeruginosa ATCC 27853 at 400 ug/disc after 18 hrs by disc diffusion method; type: functional, organism-based; how it was run: as §2
Staphylococcus aureus [5] = assay: Antibacterial activity against methicillin-resistant Staphylococcus aureus clinical isolate 356/09 after 18 hrs by twofold serial agar dilution technique; type: functional; details: clinical isolate 356/09, 18 h; how it was run: as §1
Staphylococcus aureus [6] = assay: Antibacterial activity against Staphylococcus aureus NCTC 4163 at 400 ug/disc after 18 hrs by disc diffusion method; type: functional; how it was run: as §2
Escherichia coli [7] = assay: Antibacterial activity against Escherichia coli ATCC 25922 at 400 ug/disc after 18 hrs by disc diffusion method; type: functional, organism-based; how it was run: as §2
[8] = tested on: Staphylococcus epidermidis; assay: Antibacterial activity against Staphylococcus epidermidis ATCC 12228 after 18 hrs by twofold serial agar dilution technique; type: functional; details: ATCC 12228, 18 h
How it was run: (§3)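 Twofold serial agar dilution on Mueller–Hinton II agar, following CLSI guidelines. Compounds were dissolved in methanol or DMSO and tested at final agar concentrations of 3.125–400 µg/mL. Final inoculum was 10^4 CFU/mL.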

Bacillus subtilis [9] = assay: Antibacterial activity against Bacillus subtilis ATCC 6633 after 18 hrs by twofold serial agar dilution technique; type: functional; details: ATCC 6633, 18 h
Staphylococcus aureus [10] = assay: Antibacterial activity against methicillin-resistant Staphylococcus aureus clinical isolate 325/09 after 18 hrs by twofold serial agar dilution technique; type: functional; details: clinical isolate 325/09, 18 h; how it was run: as §1
Staphylococcus aureus [11] = assay: Antibacterial activity against Staphylococcus aureus ATCC 29213 after 18 hrs by twofold serial agar dilution technique; type: functional; details: ATCC 29213, 18 h; how it was run: as §3
Staphylococcus aureus [12] = assay: Antibacterial activity against methicillin-susceptible Staphylococcus aureus clinical isolate 269/08 after 18 hrs by twofold serial agar dilution technique; type: functional; details: clinical isolate 269/08, 18 h; how it was run: as §1
[13] = tested on: Staphylococcus epidermidis; assay: Antibacterial activity against methicillin-resistant Staphylococcus epidermidis clinical isolate 342/09 after 18 hrs by twofold serial agar dilution technique; type: functional; details: clinical isolate 342/09, 18 h; how it was run: as §1
Proteus vulgaris = assay: Antibacterial activity against Proteus vulgaris NCTC 4635 at 400 ug/disc after 18 hrs by disc diffusion method; type: functional, organism-based; how it was run: as §2
Staphylococcus aureus [14] = assay: Antibacterial activity against Staphylococcus aureus ATCC 6538 after 18 hrs by twofold serial agar dilution technique; type: functional; details: ATCC 6538, 18 h; how it was run: as §3
Bacillus subtilis [15] = assay: Antibacterial activity against Bacillus subtilis ATCC 6633 at 400 ug/disc after 18 hrs by disc diffusion method; type: functional; details: ATCC 6633, 18 h, read-out: DIZ; how it was run: as §2
Staphylococcus aureus [16] = assay: Antibacterial activity against Staphylococcus aureus ATCC 6538 at 400 ug/disc after 18 hrs by disc diffusion method; type: functional; how it was run: as §2
[17] = Cytotoxicity against human MT4 cells after 96 hrs by MTT assay; type: cell-based
Staphylococcus aureus [18] = assay: Antibacterial activity against methicillin-resistant Staphylococcus aureus clinical isolate 329/08 after 18 hrs by twofold serial agar dilution technique; type: functional; details: clinical isolate 329/08, 18 h; how it was run: as §1
Candida albicans = assay: Antifungal activity against Candida albicans ATCC 10231 at 400 ug/disc after 18 hrs by disc diffusion method; type: functional, organism-based
How it was run: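 Yeasts tested by disc diffusion (CLSI) on RPMI agar with 2% glucose; 9 mm paper discs bearing 400 µg compound from methanol or DMSO solution; inhibition zone diameter read after 18 h at 35 °C.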

[19] = tested on: Staphylococcus epidermidis; assay: Antibacterial activity against methicillin-resistant Staphylococcus epidermidis clinical isolate 343/09 after 18 hrs by twofold serial agar dilution technique; type: functional; details: clinical isolate 343/09, 18 h; how it was run: as §1
Staphylococcus aureus [20] = assay: Antibacterial activity against methicillin-susceptible Staphylococcus aureus clinical isolate 268/08 after 18 hrs by twofold serial agar dilution technique; type: functional; details: clinical isolate 268/08, 18 h; how it was run: as §1
Escherichia coli [21] = assay: Antibacterial activity against Escherichia coli NCTC 8196 at 400 ug/disc after 18 hrs by disc diffusion method; type: functional, organism-based; how it was run: as §2
Staphylococcus aureus [22] = assay: Antibacterial activity against methicillin-susceptible Staphylococcus aureus clinical isolate 339/09 after 18 hrs by twofold serial agar dilution technique; type: functional; details: clinical isolate 339/09, 18 h; how it was run: as §1
[23] = tested on: Staphylococcus epidermidis; assay: Antibacterial activity against methicillin-resistant Staphylococcus epidermidis clinical isolate 316/08 after 18 hrs by twofold serial agar dilution technique; type: functional; details: clinical isolate 316/08, 18 h; how it was run: as §1

SMILES | MIC (Staphylococcus aureus [1]) | MIC [2] | MIC (Staphylococcus aureus [3]) | zone of inhibition at 400 µg/disc (Micrococcus luteus) | zone of inhibition at 400 µg/disc (Staphylococcus aureus [4]) | diameter of the inhibition zone (DIZ) (Pseudomonas aeruginosa) | MIC (Staphylococcus aureus [5]) | diameter of the inhibition zone (DIZ) (Escherichia coli [7]) | MIC [8] | MIC (Bacillus subtilis [9]) | MIC (Staphylococcus aureus [10]) | MIC (Staphylococcus aureus [11]) | MIC (Staphylococcus aureus [12]) | MIC [13] | diameter of the inhibition zone (DIZ) (Proteus vulgaris) | MIC (Staphylococcus aureus [14]) | zone of inhibition at 400 µg/disc (Bacillus subtilis [15]) | CC50 at 96 h [17] | MIC (Staphylococcus aureus [18]) | diameter of the inhibition zone (DIZ) (Candida albicans) | also measured
S=C(Nc1ccc(I)cc1)Nc1nc[nH]n1 | 25 µg/mL (≈ 72.4 µM) | 50 µg/mL (≈ 145 µM) | 25 µg/mL (≈ 72.4 µM) | 13 mm | 13 mm | inactive | 50 µg/mL (≈ 145 µM) | inactive | 25 µg/mL (≈ 72.4 µM) | 12.5 µg/mL (≈ 36.2 µM) | 25 µg/mL (≈ 72.4 µM) | 25 µg/mL (≈ 72.4 µM) | 25 µg/mL (≈ 72.4 µM) | 25 µg/mL (≈ 72.4 µM) | inactive | 25 µg/mL (≈ 72.4 µM) | 18 mm | 46 µM | 25 µg/mL (≈ 72.4 µM) | inactive | zone of inhibition at 400 µg/disc (Staphylococcus aureus [6]; NCTC 4163, 18 h, read-out: DIZ): 12 mm; zone of inhibition at 400 µg/disc (Staphylococcus aureus [16]; ATCC 6538, 18 h, read-out: DIZ): 12 mm; MIC [19]: 50 µg/mL (≈ 145 µM); MIC (Staphylococcus aureus [20]): 25 µg/mL (≈ 72.4 µM); diameter of the inhibition zone (DIZ) (Escherichia coli [21]): inactive; MIC (Staphylococcus aureus [22]): 50 µg/mL (≈ 145 µM); MIC [23]: 50 µg/mL (≈ 145 µM)
S=C(Nc1ccccc1)Nc1nc[nH]n1 | 50 µg/mL (≈ 228 µM) | 100 µg/mL (≈ 456 µM) | 50 µg/mL (≈ 228 µM) | 14 mm | 11 mm | inactive | 50 µg/mL (≈ 228 µM) | inactive | 50 µg/mL (≈ 228 µM) | 50 µg/mL (≈ 228 µM) | 50 µg/mL (≈ 228 µM) | 100 µg/mL (≈ 456 µM) | 50 µg/mL (≈ 228 µM) | 200 µg/mL (≈ 912 µM) | inactive | 100 µg/mL (≈ 456 µM) | 16 mm | > 100 µM | 50 µg/mL (≈ 228 µM) | inactive | diameter of the inhibition zone (DIZ) (Staphylococcus aureus [6]): inactive; diameter of the inhibition zone (DIZ) (Staphylococcus aureus [16]): inactive; MIC [19]: 50 µg/mL (≈ 228 µM); MIC (Staphylococcus aureus [20]): 50 µg/mL (≈ 228 µM); diameter of the inhibition zone (DIZ) (Escherichia coli [21]): inactive; MIC (Staphylococcus aureus [22]): 50 µg/mL (≈ 228 µM); MIC [23]: 100 µg/mL (≈ 456 µM)
